We go through 22 compounds from ChEMBL document CHEMBL3585269, “Simple structural modifications confer cytotoxicity to allobetulin” (Bioorg Med Chem, 2015).

The nature of experiment [1]: Cytotoxicity against human 518A2 cells by SRB assay. The format is functional, cell-based. In outline: (§1)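 Photometric sulforhodamine B (SRB) read-out after 96 h of compound treatment. EC50 values are averaged from three independent experiments, each run in triplicate, and reported with a 95% confidence interval. The assay has an upper cut-off.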
The subject of a further experiment is HT-29. Description: Cytotoxicity against human HT-29 cells by SRB assay. The format is functional, cell-based. In outline: as §1
Background: Sulforhodamine B stains cellular protein and so reports cell mass.

The test system of another experiment is MCF7. Description: Cytotoxicity against human MCF7 cells by SRB assay. The format is functional, cell-based. In outline: as §1
Another experiment has as its system A549. Description: Cytotoxicity against human A549 cells by SRB assay. The format is functional, cell-based. In outline:
as §1

In another experiment the test system is 8505C. Description: Cytotoxicity against human 8505C cells by SRB assay. It is filed as functional, cell-based. In outline:
as §1

The test system of another experiment is A2780. Description: Cytotoxicity against human A2780 cells by SRB assay. It is filed as functional, cell-based. In outline: as §1
Experiment [2] can be described thus: Cytotoxicity against mouse NIH/3T3 cells by SRB assay. It is filed as cell-based. Conditions: NIH3T3.
The mark [3] stands for this setting: Homo sapiens, 518A2, read-out: EC50.
The mark [4] stands for this setting: Homo sapiens, HT-29, read-out: EC50.
Where [5] appears, read: Homo sapiens, MCF7, read-out: EC50.
[6] abbreviates: Homo sapiens, A549, read-out: EC50.
The mark [7] stands for this setting: Homo sapiens, 8505C, read-out: EC50.
[8] abbreviates: Homo sapiens, A2780, read-out: EC50.

Turning to `CC1(C)CC[C@]23CC[C@]4(C)[C@H](CC[C@@H]5[C@@]6(C)C=C(O)C(=O)C(C)(C)[C@@H]6CC[C@]54C)[C@H]2[C@H]1OC3`, the EC50 (commonly the concentration needed to bring the measured effect to its halfway point) in experiment [1] (setting [3]) is more than 30 µM; in the experiment with HT-29 (setting [4]), more than 30 µM; in the experiment on MCF7 (setting [5]), more than 30 µM; in the experiment with A549 (setting [6]) it was 23.3 µM; in the experiment with 8505C (setting [7]), more than 30 µM; in the experiment with A2780 (setting [8]), more than 30 µM.
Take `CC1(C)CC[C@]23CC[C@]4(C)[C@H](CC[C@@H]5[C@@]6(C)CCC(=O)OC(C)(C)[C@@H]6CC[C@]54C)[C@H]2[C@H]1OC3`: the EC50 (in experiment [1] (setting [3]); with HT-29 (setting [4]); with MCF7 (setting [5]); in the experiment on A549 (setting [6]); in the experiment with 8505C (setting [7]); in the experiment with A2780 (setting [8])) was more than 30 µM each time.
In the case of `CC1(C)CC[C@]23CC[C@]4(C)[C@H](CC[C@@H]5[C@@]6(C)CC/C(=N\O)C(C)(C)[C@@H]6CC[C@]54C)[C@H]2[C@H]1OC3`, the EC50 result (in experiment [1] (518a2); in the experiment with HT-29 (ht-29); with MCF7 (mcf7); in the experiment on A549 (a549); in the experiment with 8505C (8505c); with A2780 (a2780)) was “ND(Insoluble)” each time.
As to `C=C(C)[C@@H]1CC[C@]2(C)[C@H](CC[C@@H]3[C@H]4[C@H]5OC[C@@]4(CCC5(C)C)CC[C@]32C)[C@@]1(C)CCC#N`, the EC50 in experiment [1] (setting [3]) was 25.7 µM; in the experiment with HT-29 (setting [4]), more than 30 µM; in the experiment on MCF7 (setting [5]) it was more than 30 µM; in the experiment with A549 (setting [6]), 21.5 µM; with 8505C (setting [7]), more than 30 µM; in the experiment with A2780 (setting [8]), more than 30 µM.
As to `C=C(C)[C@@H]1CC[C@]2(C)[C@H](CC[C@@H]3[C@H]4[C@H]5OC[C@@]4(CCC5(C)C)CC[C@]32C)[C@@]1(C)CCC(=O)OC`, the EC50 (in experiment [1] (setting [3]); with HT-29 (setting [4]); with MCF7 (setting [5]); with A549 (setting [6]); in the experiment on 8505C (setting [7]); in the experiment on A2780 (setting [8])) was more than 30 µM throughout.
In the case of `C=C(C)[C@@H]1CC[C@]2(C)[C@H](CC[C@@H]3[C@H]4[C@H]5OC[C@@]4(CCC5(C)C)CC[C@]32C)[C@@]1(C)CCC(=O)O`, the EC50 entry (in experiment [1] (518a2); in the experiment with HT-29 (ht-29); with MCF7 (mcf7); in the experiment on A549 (a549); with 8505C (8505c); in the experiment on A2780 (a2780)) was “ND(Insoluble)” throughout.
For the compound `C=C(C)[C@@H]1CC[C@]2(C)[C@H](CC[C@@H]3[C@H]4[C@H]5OC[C@@]4(CCC5(C)C)CC[C@]32C)[C@@]1(C)CCC(=O)OCC`, the EC50 (in experiment [1] (setting [3]); with HT-29 (setting [4]); in the experiment on MCF7 (setting [5]); with A549 (setting [6]); with 8505C (setting [7]); with A2780 (setting [8])) was more than 30 µM each time.
On to `C=C(C)[C@@H]1CC[C@]2(C)[C@H](CC[C@@H]3[C@H]4[C@H]5OC[C@@]4(CCC5(C)C)CC[C@]32C)[C@@]1(C)CCC(=O)OCCC`, for which the EC50 (in experiment [1] (setting [3]); in the experiment with HT-29 (setting [4]); in the experiment with MCF7 (setting [5]); with A549 (setting [6]); with 8505C (setting [7]); with A2780 (setting [8])) was more than 30 µM each time.
Regarding `C=CCOC(=O)CC[C@]1(C)[C@H]2CC[C@@H]3[C@H]4[C@H]5OC[C@@]4(CCC5(C)C)CC[C@@]3(C)[C@]2(C)CC[C@H]1C(=C)C`, the EC50 (in experiment [1] (setting [3]); with HT-29 (setting [4]); in the experiment with MCF7 (setting [5]); with A549 (setting [6]); in the experiment on 8505C (setting [7]); in the experiment on A2780 (setting [8])) was more than 30 µM throughout.
With `C#CCOC(=O)CC[C@]1(C)[C@H]2CC[C@@H]3[C@H]4[C@H]5OC[C@@]4(CCC5(C)C)CC[C@@]3(C)[C@]2(C)CC[C@H]1C(=C)C`, the EC50 (in experiment [1] (setting [3]); in the experiment with HT-29 (setting [4]); with MCF7 (setting [5]); with A549 (setting [6]); in the experiment with 8505C (setting [7]); with A2780 (setting [8])) was more than 30 µM in each case.
Consider `C=C(C)[C@@H]1CC[C@]2(C)[C@H](CC[C@@H]3[C@H]4[C@H]5OC[C@@]4(CCC5(C)C)CC[C@]32C)[C@@]1(C)CCC(=O)OCCCC`, for which the EC50 (in experiment [1] (setting [3]); with HT-29 (setting [4]); with MCF7 (setting [5]); in the experiment on A549 (setting [6]); with 8505C (setting [7]); in the experiment on A2780 (setting [8])) was more than 30 µM throughout.
As to `C=C(C)[C@@H]1CC[C@]2(C)[C@H](CC[C@@H]3[C@H]4[C@H]5OC[C@@]4(CCC5(C)C)CC[C@]32C)[C@@]1(C)CCC(=O)OCc1ccccc1`, the EC50 result (in experiment [1] (518a2); in the experiment with HT-29 (ht-29); in the experiment on MCF7 (mcf7); in the experiment on A549 (a549); with 8505C (8505c); in the experiment on A2780 (a2780)) was “ND(Insoluble)” each time.
Take `CC1(C)CC[C@]23CC[C@]4(C)[C@H](CC[C@@H]5[C@@](C)(CC(=O)O)[C@H](C(C)(C)C(=O)O)CC[C@]54C)[C@H]2[C@H]1OC3`: the EC50 entry (in experiment [1] (518a2); in the experiment with HT-29 (ht-29); with MCF7 (mcf7); with A549 (a549); with 8505C (8505c); in the experiment on A2780 (a2780)) was “ND(Insoluble)” in each case.
For `COC(=O)C[C@]1(C)[C@H]2CC[C@@H]3[C@H]4[C@H]5OC[C@@]4(CCC5(C)C)CC[C@@]3(C)[C@]2(C)CC[C@H]1C(C)(C)C(=O)OC`, the EC50 in experiment [1] (setting [3]) is 29.4 µM; with HT-29 (setting [4]), 17.5 µM; in the experiment with MCF7 (setting [5]) it was 29.4 µM; in the experiment on A549 (setting [6]), more than 30 µM; with 8505C (setting [7]) it was 27.1 µM; in the experiment on A2780 (setting [8]), 18.1 µM.
For `CCOC(=O)C[C@]1(C)[C@H]2CC[C@@H]3[C@H]4[C@H]5OC[C@@]4(CCC5(C)C)CC[C@@]3(C)[C@]2(C)CC[C@H]1C(C)(C)C(=O)OCC`, the EC50 in experiment [2] worked out at 25 µM; in experiment [1] (setting [3]), 26.1 µM; in the experiment with HT-29 (setting [4]) it was 17.6 µM; with MCF7 (setting [5]) it was 26.1 µM; with A549 (setting [6]) it was 5.9 µM; in the experiment with 8505C (setting [7]), 24.6 µM. The EC50 with A2780 (setting [8]) was found to be 18.9 µM.
On to `CCCOC(=O)C[C@]1(C)[C@H]2CC[C@@H]3[C@H]4[C@H]5OC[C@@]4(CCC5(C)C)CC[C@@]3(C)[C@]2(C)CC[C@H]1C(C)(C)C(=O)OCCC`, for which the EC50 in experiment [1] (setting [3]) is more than 30 µM; in the experiment on HT-29 (setting [4]), 27 µM; in the experiment with MCF7 (setting [5]), more than 30 µM; in the experiment on A549 (setting [6]), more than 30 µM; with 8505C (setting [7]) it was more than 30 µM; in the experiment with A2780 (setting [8]), 22.4 µM.
On to `C=CCOC(=O)C[C@]1(C)[C@H]2CC[C@@H]3[C@H]4[C@H]5OC[C@@]4(CCC5(C)C)CC[C@@]3(C)[C@]2(C)CC[C@H]1C(C)(C)C(=O)OCC=C`, for which the EC50 was more than 30 µM in experiment [1] (setting [3]); 29.2 µM with HT-29 (setting [4]); more than 30 µM with MCF7 (setting [5]); more than 30 µM in the experiment with A549 (setting [6]); more than 30 µM in the experiment with 8505C (setting [7]); 22.7 µM with A2780 (setting [8]).
As for `C#CCOC(=O)C[C@]1(C)[C@H]2CC[C@@H]3[C@H]4[C@H]5OC[C@@]4(CCC5(C)C)CC[C@@]3(C)[C@]2(C)CC[C@H]1C(C)(C)C(=O)OCC#C`, the EC50 in experiment [1] (setting [3]) came out at 17.4 µM; in the experiment with HT-29 (setting [4]), 15.7 µM; in the experiment with MCF7 (setting [5]), 27.2 µM; in the experiment with A549 (setting [6]) it was 21.1 µM; in the experiment on 8505C (setting [7]) it was 18.7 µM; in the experiment on A2780 (setting [8]), 12.5 µM.
`CCCCOC(=O)C[C@]1(C)[C@H]2CC[C@@H]3[C@H]4[C@H]5OC[C@@]4(CCC5(C)C)CC[C@@]3(C)[C@]2(C)CC[C@H]1C(C)(C)C(=O)OCCCC`: the EC50 (in experiment [1] (setting [3]); with HT-29 (setting [4]); with MCF7 (setting [5]); with A549 (setting [6]); with 8505C (setting [7]); with A2780 (setting [8])) was more than 30 µM in each case.
`CC1(C)CC[C@]23CC[C@]4(C)[C@H](CC[C@@H]5[C@@](C)(CC(=O)OCc6ccccc6)[C@H](C(C)(C)C(=O)OCc6ccccc6)CC[C@]54C)[C@H]2[C@H]1OC3`: the EC50 result (in experiment [1] (518a2); in the experiment on HT-29 (ht-29); in the experiment on MCF7 (mcf7); with A549 (a549); with 8505C (8505c); in the experiment with A2780 (a2780)) was “ND(Insoluble)” throughout.
For `CC1(C)CC[C@]23CC[C@]4(C)[C@H](CC[C@@H]5[C@@]6(C)CC[C@H](O)C(C)(C)[C@@H]6CC[C@]54C)[C@H]2[C@H]1OC3` [ALLOBETULIN], the EC50 (in experiment [1] (setting [3]); with HT-29 (setting [4]); in the experiment with MCF7 (setting [5]); in the experiment on A549 (setting [6]); in the experiment on 8505C (setting [7]); with A2780 (setting [8])) was more than 30 µM each time.
Consider `C=C(C)[C@@H]1CC[C@]2(CO)CC[C@]3(C)[C@H](CC[C@@H]4[C@@]5(C)CC[C@H](O)C(C)(C)[C@@H]5CC[C@]43C)[C@@H]12` [BETULIN], for which the EC50 in experiment [1] (setting [3]) was 28.8 µM; in the experiment on HT-29 (setting [4]), more than 30 µM; in the experiment with MCF7 (setting [5]), 24.4 µM; with A549 (setting [6]) it was 20.6 µM; with 8505C (setting [7]) it was more than 30 µM; in the experiment on A2780 (setting [8]), 29.3 µM.
